Experiments:
Assay type in all cases: functional
HL-60 [1] = experiment: Antiproliferative activity against human HL60 cells after 72 hrs by SRB assay; conditions: Homo sapiens, HL-60, 72 h
In short: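 HL60 human promyelocytic leukemia cells were seeded and grown for 24 h, then given compounds and cultured for another 72 h. Read-out was SRB, per the table footnote. GI50 was obtained by the Logit method from three or more independent experiments.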

A549 [2] = experiment: Antiproliferative activity against human A549 cells after 72 hrs by MTT assay; conditions: Homo sapiens, A549, 72 h
In short: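 A549 human lung adenocarcinoma epithelial cells were seeded and grown for 24 h, then exposed to compounds for a further 72 h. Proliferation was read by MTT, as assigned in the table footnote. GI50 was calculated by the Logit method from at least three independent experiments.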

A549 [3] = experiment: Antiproliferative activity against human A549 cells at 10^-6 mol/L after 72 hrs by MTT assay; conditions: A549, 72 h
HL-60 [4] = experiment: Antiproliferative activity against human HL60 cells at 10^-6 mol/L after 72 hrs by SRB assay; conditions: HL-60, 72 h
A549 [5] = experiment: Antiproliferative activity against human A549 cells at 10^-8 mol/L after 72 hrs by MTT assay; conditions: A549, 72 h
HL-60 [6] = experiment: Antiproliferative activity against human HL60 cells at 10^-8 mol/L after 72 hrs by SRB assay; conditions: HL-60, 72 h
HL-60 [7] = experiment: Antiproliferative activity against human HL60 cells at 10^-7 mol/L after 72 hrs by SRB assay; conditions: HL-60, 72 h
A549 [8] = experiment: Antiproliferative activity against human A549 cells at 10^-7 mol/L after 72 hrs by MTT assay; conditions: A549, 72 h

SMILES | GI50 (HL-60 [1]) [nM] | GI50 (A549 [2]) [nM] | inhibition at 1 µM (A549 [3]) [%] | inhibition at 1 µM (HL-60 [4]) [%] | inhibition at 0.01 µM (A549 [5]) [%] | inhibition at 0.01 µM (HL-60 [6]) [%] | inhibition at 0.1 µM (HL-60 [7]) [%] | inhibition at 0.1 µM (A549 [8]) [%]
COc1cc2c3c(c4cc(OC)c(OC)cc4c2cc1OC)[C@H](O)[C@@H]1CCCCN1C3 | 300 | 400 |  |  |  |  |  | 
COc1cc2c3c(c4cc(OC)c(OC)cc4c2cc1OC)[C@@H](O)[C@H]1CCCCN1C3 | < 1 | 70 |  |  |  |  |  | 
COc1ccc2c3c(c4cc(OC)c(OC)cc4c2c1)[C@H](O)[C@@H]1CCCCN1C3 | 40 | 1000 |  |  |  |  |  | 
COc1cc2c3c(c4cc(OC)c(OC)cc4c2cc1OC)[C@H](O)[C@@H]1CCCN1C3 |  | 670 | 80.9 | 85 | 17.1 | 34.5 | 59.5 | 55
COc1cc2c3c(c4cc(OC)c(OC)cc4c2cc1OC)[C@@H](O)[C@@H]1CCCN1C3 |  |  | 50 | 49.8 | 5.2 | 3.9 | 8.2 | 8.2
COc1cc2c3c(c4cc5c(cc4c2cc1OC)OCO5)CC1CCCN1C3 (racemic) |  |  | 70.3 | 62.9 | 15.9 | 11.7 | 9.4 | 22.4
COc1cc2c3c(c4cc5c(cc4c2cc1OC)OCO5)CN1CCCC1C3 (racemic) |  |  | 80.9 | 88.4 | 16.9 | 14.8 | 56.4 | 51.6
c1c2c(cc3c1c1c(c4cc5c(cc43)OCO5)CN3CCCC3C1)OCO2 (racemic) |  |  | 40.8 | 13.6 | 5.7 | 10.4 | 8.3 | 5.2
COc1cc2c3c(c4cc5c(cc4c2cc1OC)OCCO5)CC1CCCN1C3 (racemic) |  | 360 | 87.4 | 83.1 | 14 | 3.8 | 37 | 58.2
COc1cc2c3c(c4cc5c(cc4c2cc1OC)OCCO5)CN1CCCC1C3 (racemic) |  | 970 | 85.6 | 84.4 | 2.1 | 16 | 52.2 | 78.9
c1c2c(cc3c1c1c(c4cc5c(cc43)OCCO5)CN3CCCC3C1)OCCO2 (racemic) |  |  | 38.6 | 11.2 | 8.7 | 0 | 8.2 | 6.3
COc1cc2c3c(c4cc(OC)c(OC)cc4c2cc1OC)CN1CCCC1C3 (racemic) [(+/-)-TYLOPHORINE] | 100 | 1300 | 72.3 | 71.3 | 6 | 14.9 | 40.5 | 61.4
COc1cc2c3c(c4cc(OC)c(OC)cc4c2cc1OC)CN1CCC[C@H]1C3 [(S)-TYLOPHORINE] | 10 | 700 |  |  |  |  |  | 
COc1ccc2c3c(c4cc(OC)c(OC)cc4c2c1)C[C@H]1CCCCN1C3 [CRYPTOPLEURINE] | < 1 | < 1 |  |  |  |  |  | 
COc1cc2c3c(c4cc(OC)c(OC)cc4c2cc1OC)CN1CCC[C@@H]1C3 [TYLOPHORINE] | 100 | 500 |  |  |  |  |  | 

Further lines, with some results ahead:

GI50 (HL-60 [1]) [nM] | GI50 (A549 [2]) [nM] | SMILES | inhibition at 1 µM (A549 [3]) [%] | inhibition at 1 µM (HL-60 [4]) [%] | inhibition at 0.01 µM (A549 [5]) [%] | inhibition at 0.01 µM (HL-60 [6]) [%] | inhibition at 0.1 µM (HL-60 [7]) [%] | inhibition at 0.1 µM (A549 [8]) [%]
500 | 900 | COc1ccc2c3c(c4cc(OC)c(OC)cc4c2c1)CN1CCCC[C@@H]1C3 |  |  |  |  |  | 
< 1 | 400 | COc1ccc2c3c(c4cc(OC)c(OC)cc4c2c1)CN1CCCC[C@H]1[C@H]3O |  |  |  |  |  | 
< 1 | 300 | COc1ccc2c3c(c4cc(OC)c(OC)cc4c2c1)CN1CCCC[C@@H]1[C@@H]3O |  |  |  |  |  | 
< 1 | < 1 | COc1cc2c3c(c4ccc(O)cc4c2cc1OC)CN1CCC[C@@H]1C3 | 94.8 | 89.7 | 86 | 86.5 | 87.1 | 92.3
< 1 | 20 | COc1ccc2c3c(c4cc(OC)c(OC)cc4c2c1)[C@@H](O)[C@H]1CCCCN1C3 |  |  |  |  |  | 
< 1 | 10 | COc1ccc2c3c(c4cc(OC)c(OC)cc4c2c1)C[C@H]1CCCN1C3 [(-)-ANTOFINE] |  |  |  |  |  | 
200 | 300 | COc1ccc2c3c(c4cc(OC)c(OC)cc4c2c1)C[C@@H]1CCCN1C3 [HYPOESTESTATIN 1] |  |  |  |  |  | 
